In ChEMBL document CHEMBL3739335, “Phosphonooxymethyl Prodrug of Triptolide: Synthesis, Physicochemical Characterization, and Efficacy in Human Colon Adenocarcinoma and Ovarian Cancer Xenografts” (J Med Chem, 2015):
Calls of active or inactive are those of the source. No cut-off for these calls is given here.

What was measured:
[1] = Aqueous solubility of the compound in Tris buffer at pH 7.4 at room temperature by HPLC analysis; assay type: physicochemical
Outline: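 About 5 mg solid was added to Tris buffer pH 7.4 in triplicate to saturation, then sonicated and vortexed. Samples were shaken at 25 °C for 24 h. Excess solid was removed by centrifugation and filtration, and the diluted filtrate was quantified by reverse-phase C18 HPLC with photodiode array detection, using an acetonitrile/10 mM sodium phosphate pH 7 gradient.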

[2] = Second dissociation constant, pKa2 of the compound by 31P NMR analysis
Outline: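 pKa2 derived from the pH dependence of the observed 31P NMR chemical shift across solutions of varying pH, by sigmoidal fit (titration-type curve); at 25 °C.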

[3] = Chemical stability of the compound in buffer assessed as compound remaining at pH 1 after 24 hrs by HPLC analysis; assay type: physicochemical; conditions: read-out: Stability
[4] = Chemical stability of the compound in buffer assessed as compound remaining at pH 2 after 1 hr by HPLC analysis; assay type: physicochemical; conditions: read-out: Stability
[5] = Chemical stability of the compound in buffer assessed as compound remaining at pH 2 after 2 hrs by HPLC analysis; assay type: physicochemical; conditions: read-out: Stability
[6] = Chemical stability of the compound in buffer assessed as compound remaining at pH 2 after 8 hrs by HPLC analysis; assay type: physicochemical; conditions: read-out: Stability
[7] = Chemical stability of the compound in buffer assessed as compound remaining at pH 4 after 1 hr by HPLC analysis; assay type: physicochemical; conditions: read-out: Stability
[8] = Chemical stability of the compound in buffer assessed as compound remaining at pH 4 after 4 hrs by HPLC analysis; assay type: physicochemical; conditions: read-out: Stability
[9] = Chemical stability of the compound in buffer assessed as compound remaining at pH 4 after 24 hrs by HPLC analysis; assay type: physicochemical; conditions: read-out: Stability
[10] = Chemical stability of the compound in buffer assessed as compound remaining at pH 6 after 4 hrs by HPLC analysis; assay type: physicochemical; conditions: read-out: Stability
[11] = Chemical stability of the compound in buffer assessed as compound remaining at pH 7.4 after 2 hrs by HPLC analysis; assay type: physicochemical; conditions: read-out: Stability
[12] = Chemical stability of the compound in buffer assessed as compound remaining at pH 7.4 after 24 hrs by HPLC analysis; assay type: physicochemical; conditions: read-out: Stability
[13] = Chemical stability of the compound in buffer assessed as pseudo-first-order rate constant at 60 degC at pH 7.4 by Arrhenius plot analysis; assay type: physicochemical
[14] = Chemical stability of the compound in buffer assessed as pseudo-first-order rate constant at 70 degC at pH 7.4 by Arrhenius plot analysis; assay type: physicochemical
[15] = Chemical stability of the compound in buffer assessed as pseudo-first-order rate constant at 25 degC at pH 7.4 by Arrhenius plot analysis; assay type: physicochemical
Outline: (§1)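 Pseudo-first-order kobsd at each temperature was fitted to an Arrhenius plot, which was extrapolated to 25 and 4 °C. t1/2 and t90 (time for 10% loss) were calculated from the extrapolated kobsd.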

[16] = Chemical stability of the compound in buffer assessed as pseudo-first-order rate constant at 4 degC at pH 7.4 by Arrhenius plot analysis; assay type: physicochemical; outline: as §1
[17] = Half life of the compound in buffer at 4 degC at pH 7.4; assay type: physicochemical; outline: as §1
alkaline phosphatase = target: T1, alkaline phosphatase (Bos taurus, UniProt P09487); experiment: Half life of the compound in glycine buffer assessed as bovine intestinal mucosal alkaline phosphatase-mediated compound degradation at pH 9.8; assay type: ADME; conditions: cattle
T1 sequence (P09487 whole entry): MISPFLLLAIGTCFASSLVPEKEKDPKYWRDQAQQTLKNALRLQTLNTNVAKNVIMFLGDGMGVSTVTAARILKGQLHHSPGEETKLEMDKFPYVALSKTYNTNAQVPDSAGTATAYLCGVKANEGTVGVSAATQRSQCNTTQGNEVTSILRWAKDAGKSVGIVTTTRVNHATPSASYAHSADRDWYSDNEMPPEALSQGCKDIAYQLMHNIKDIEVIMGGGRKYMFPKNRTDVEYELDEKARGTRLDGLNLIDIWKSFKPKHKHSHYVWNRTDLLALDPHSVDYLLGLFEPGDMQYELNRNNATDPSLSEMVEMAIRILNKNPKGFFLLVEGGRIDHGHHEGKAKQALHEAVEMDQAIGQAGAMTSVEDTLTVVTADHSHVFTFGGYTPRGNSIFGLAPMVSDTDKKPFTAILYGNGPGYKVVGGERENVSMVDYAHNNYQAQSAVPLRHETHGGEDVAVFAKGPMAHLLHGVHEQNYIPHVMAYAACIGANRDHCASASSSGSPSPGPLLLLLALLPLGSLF
Outline: (§2)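 Conversion in glycine buffer pH 9.8 with alkaline phosphatase from bovine intestinal mucosa; loss of compound and formation of triptolide followed, first-order fit for half-life. Control run in same buffer without enzyme for 1 h.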

[18] = Stability of the compound in glycine buffer at pH 9.8 after 1 hr in absence of bovine intestinal mucosal alkaline phosphatase; assay type: physicochemical; conditions: pH 9.8, 1 h; outline: as §2
HT-29 = experiment: Antitumor activity against human HT-29 cells xenografted in athymic nude mouse at 0.9 mg/kg, ip qd administered for 4 weeks; assay type: functional, organism-based
Outline: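 Female athymic nude mice, 7–9 weeks, implanted s.c. on right flank with 1.74 × 10^6 HT-29 cells (ATCC, mycoplasma/rodent-pathogen tested) in 50% Matrigel/50% McCoy's 5A; randomized at mean tumor 110 mm3, 10/group. IP dosing in USP saline, 0.2 mL, over a 28-day treatment period. Tumor volume by caliper (L × W2/2) at least twice weekly, tumor weight at necropsy, survival, body weight.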

Mus musculus [19] = experiment: Toxicity in athymic nude mouse xenografted with human HT-29 cells assessed as mortality at 0.9 mg/kg, ip administered for 4 weeks; assay type: organism-based; conditions: in vivo, 672 h
Outline: (§3)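 Female athymic nude mice, 7–9 weeks old, received 1.74 × 10^6 HT-29 cells subcutaneously in the right flank in 50% Matrigel/McCoy's 5A. Randomized at 110 mm3, 10 per group. Intraperitoneal dosing in USP saline (0.2 mL) over a 28-day period on the stated schedule. Body weights were taken twice weekly; clinical signs and survival were recorded.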

Mus musculus [20] = experiment: Toxicity in athymic nude mouse xenografted with human HT-29 cells assessed as mortality at 0.9 mg/kg, ip administered for 2 weeks; assay type: organism-based; conditions: in vivo, 336 h
Mus musculus [21] = experiment: Toxicity in athymic nude mouse xenografted with human HT-29 cells assessed as mortality at 0.9 mg/kg, ip administered for 2 weeks followed by 3 times per week; assay type: organism-based; conditions: in vivo, 336 h; outline: as §3
Mus musculus [22] = experiment: Toxicity in athymic nude mouse xenografted with human HT-29 cells assessed as skin irritation at 0.9 mg/kg, ip administered 14 days measured post last dose; assay type: organism-based; conditions: in vivo, 336 h
Mus musculus [23] = experiment: Toxicity in athymic nude mouse xenografted with human A2780 cells assessed as survival at 0.6 to 0.9 mg/kg, ip administered for 30 days; assay type: organism-based; conditions: in vivo, 720 h
Outline: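 Female athymic nude mice, 7–9 weeks old, carried subcutaneous flank A2780 xenografts (2.5 × 10^6 cells in 50% Matrigel). Randomized at 188 mm3 mean tumor volume, 10 per group. Daily intraperitoneal dosing in USP saline (0.2 mL) for 30 days, based on group-mean weight. Survival and clinical signs were monitored.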

[24] = Stability of the compound in simulated gastric fluid assessed as compound remaining after 2 hrs by HPLC analysis
[25] = Stability of the compound in simulated gastric fluid assessed as compound remaining after 8 hrs by HPLC analysis

CC(C)[C@]12O[C@H]1[C@@H]1O[C@]13[C@]1(O[C@H]1C[C@H]1C4=C(CC[C@@]13C)C(=O)OC4)[C@@H]2OCOP(=O)([O-])[O-].[Na+].[Na+] [MINNELIDE]
solubility [1]: 61 mg/mL
pKa [2]: 6.61
remaining at 24 h [3]: 0%
remaining at 1 h [4]: 98%
remaining at 2 h [5]: 97%
remaining at 8 h [6]: 94%
remaining at 1 h [7]: 100%
remaining at 4 h [8]: 100%
remaining at 24 h [9]: 99%
remaining at 4 h [10]: 100%
remaining at 2 h [11]: 100%
remaining at 24 h [12]: 100%
K [13]: 0.002482 h⁻¹
K [14]: 0.008659 h⁻¹
K [15]: 8.6 ×10⁻⁵ /hr
K [16]: 6.5 ×10⁻⁶ /hr
t1/2 [17]: 12.2 yr
half-life (alkaline phosphatase): 2 min
Stability [18]: Stable
Activity (HT-29): Active
Activity (Mus musculus [19]): Toxic
Activity (Mus musculus [20]): Toxic
Activity (Mus musculus [21]): Toxic
Activity (Mus musculus [22]): Toxic
Activity (Mus musculus [23]): Non-toxic
remaining at 2 h [24]: 85%
remaining at 8 h [25]: 47%
